The values below come from ChEMBL document CHEMBL1687712, “Antiviral effects of lamivudine, emtricitabine, adefovir dipivoxil, and tenofovir disoproxil fumarate administered orally alone and in combination to woodchucks with chronic woodchuck hepatitis virus infection” (Antimicrob Agents Chemother, 2008).

Calls of active or inactive are those of the source. No cut-off for these calls is given here.

For data set [1], the system named is Woodchuck hepatitis virus. Nature of the data set: Antiviral activity against Woodchuck hepatitis virus infected in woodchuck assessed as reduction of viral DNA replicative intermediate level per ug of total cell DNA at 15 mg/kg, po qd for 48 weeks measured on 60th week (reference value: 979 pg). It counts as functional. Summed up: (§1)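 Chronic WHV-carrier woodchucks, 5 per group, 15 mg/kg/day oral once daily for 48 weeks in liquid diet. Needle liver biopsies were snap-frozen in liquid nitrogen and stored at −70°C. Hepatic WHV DNA replicative intermediates were quantified by Southern blot (pg/μg total cell DNA) and WHV RNA by Northern blot; group means ± SD were compared with pretreatment and placebo.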

In data set [2] the test system is Marmota monax. Nature of the data set: Toxicity in Woodchuck hepatitis virus infected woodchuck assessed as increase of liver alkaline phosphatase activity at 15 mg/kg, po qd for 48 weeks. It counts as organism-based. Further details: dose 15 mg/kg, route oral. The note with it: in vivo, 8064 h. The procedure, abridged: (§2)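 Woodchucks chronically infected with WHV, 5 per group, received oral drug once daily in liquid diet for 48 weeks; placebo got diet only. Serum chemistry (GGT, ALP, ALT, AST, SDH, among others) was run 2 weeks pretreatment, at week 0, every other week to week 12, then monthly to week 48. Sampling continued at 2, 4, 6, 8 and 12 weeks post-treatment.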

Data set [3] deals with Marmota monax. Kind of data set: Toxicity in Woodchuck hepatitis virus infected woodchuck assessed as increase of liver sorbitol dehydrogenase activity at 15 mg/kg, po qd measured on 4 to 24 weeks on 48 week study. In kind it is organism-based. Further details: dose 15 mg/kg, route oral. The note with it: in vivo. The procedure, abridged: as §2
In data set [4] the test system is Woodchuck hepatitis virus. Nature of the data set: Antiviral activity against Woodchuck hepatitis virus infected in woodchuck assessed as reduction of viral antigen positive hepatocytes at 15 mg/kg, po qd measured on 12th week on 48 weeks study (reference value: 55 +/- 32 %). Further details: scale not given: the % may be the effect or the level left. In kind it is functional, Hepatocyte. Summed up:
(§3)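 Chronic WHV-carrier woodchucks, 5 per group, 15 mg/kg/day oral once daily for 48 weeks in liquid diet. Liver biopsies were taken at pretreatment, weeks 12, 36, 48 and week 60. Percentage of hepatocytes positive for WHcAg was given as group mean ± SD and compared with pretreatment and placebo.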

Data set [5] relates to Woodchuck hepatitis virus. Nature of the data set: Antiviral activity against Woodchuck hepatitis virus infected in woodchuck assessed as absent of lesion in portal hepatitis at 15 mg/kg, po qd for 48 weeks measured on 60th week. Further details: dose 15 mg/kg. It counts as functional, organism-based. The procedure, abridged:
(§4)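 Chronic WHV-carrier adult woodchucks (inoculated at 3 days of age), 5 per group, dosed orally once daily for 48 weeks by dose syringe, drug in saline suspended in semisynthetic liquid diet; placebo is diet alone. Ultrasound-guided needle liver biopsies under ketamine/xylazine, formalin-fixed, H&E stained; portal and lobular hepatitis graded 0 (absent) to 4 (most severe).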

Data set [6] concerns Woodchuck hepatitis virus. Kind of data set: Antiviral activity against Woodchuck hepatitis virus infected in woodchuck assessed as reduction of viral DNA replicative intermediate level per ug of total cell DNA at 15 mg/kg, po qd measured on 12th week on 48 weeks study (reference value: 1495 +/- 890 pg). It counts as functional. The procedure, abridged: as §1
The subject of data set [7] is Woodchuck hepatitis virus. Kind of data set: Antiviral activity against Woodchuck hepatitis virus infected in woodchuck assessed as reduction of viral RNA level per ug of total cell DNA at 15 mg/kg, po qd measured on 36th week on 48 weeks study (reference value: 33 +/- 21 pg). In kind it is functional. Summed up:
as §1

The test system of data set [8] is Marmota monax. Kind of data set: Toxicity in Woodchuck hepatitis virus infected woodchuck assessed as increase of serum gamma-glutamyltransferase activity at 15 mg/kg, po qd for 48 weeks. It counts as organism-based. Further details: dose 15 mg/kg, route oral. The note with it: in vivo, 8064 h. Summed up: as §2
Data set [9] deals with Woodchuck hepatitis virus. Kind of data set: Antiviral activity against Woodchuck hepatitis virus infected in woodchuck assessed as reduction of viral RNA level per ug of total cell DNA at 15 mg/kg, po qd for 48 weeks (reference value: 34 +/- 20 pg). It counts as functional. Summed up:
as §1

In data set [10] the test system is Marmota monax. Kind of data set: Toxicity in Woodchuck hepatitis virus infected woodchuck assessed as change in body weight at 15 mg/kg, po qd for 48 weeks measured up to 60 weeks. In kind it is organism-based. Further details: dose 15 mg/kg, route oral. The note with it: in vivo. Summed up:
(§5)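 Chronic WHV-carrier woodchucks, 5 per group, were dosed orally once daily in liquid diet for 48 weeks, with a placebo diet-only group. Body weights were monitored. Complete blood counts were taken 2 weeks pretreatment, at weeks 12, 36 and 48 of treatment, and 12 weeks after withdrawal. Values were compared with placebo controls.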

The test system of data set [11] is Woodchuck hepatitis virus. Kind of data set: Antiviral activity against Woodchuck hepatitis virus infected in woodchuck assessed as reduction of viral antigen level in serum at 15 mg/kg, po qd for 48 weeks measured on 60th week (reference value: 3.3 +/- 1.6 log10 ng/ml). It counts as functional.
Data set [12] relates to Woodchuck hepatitis virus. Nature of the data set: Antiviral activity against Woodchuck hepatitis virus infected in woodchuck assessed as reduction of viral DNA replicative intermediate level per ug of total cell DNA at 15 mg/kg, po qd measured on 36th week on 48 weeks study (reference value: 1132 +/- 738 pg). In kind it is functional. Summed up: as §1
In data set [13] the test system is Marmota monax. Nature of the data set: Toxicity in Woodchuck hepatitis virus infected woodchuck assessed as increase of liver sorbitol dehydrogenase activity at 15 mg/kg, po qd measured on 28 to 48 weeks on 48 week study. In kind it is organism-based. Further details: dose 15 mg/kg, route oral. The note with it: in vivo. Summed up:
as §2

The subject of data set [14] is Woodchuck hepatitis virus. Nature of the data set: Antiviral activity against Woodchuck hepatitis virus infected in woodchuck assessed as absent of lesion in portal hepatitis at 15 mg/kg, po qd for 48 weeks. It counts as functional, organism-based. Further details: dose 15 mg/kg. The procedure, abridged:
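Adult chronic WHV-carrier woodchucks (neonatally inoculated), 5 per group, given drug once daily by dose syringe in semisynthetic liquid diet, for 48 weeks; placebo got diet alone. Ultrasound-guided needle liver biopsies under ketamine/xylazine anesthesia at pretreatment, weeks 12, 36, 48 and 12 weeks post-withdrawal. Biopsies were formalin-fixed, paraffin-embedded and H&E stained. Portal and lobular hepatitis were graded 0 (absent) to 4 (most severe).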

The test system of data set [15] is Woodchuck hepatitis virus. Kind of data set: Antiviral activity against Woodchuck hepatitis virus infected in woodchuck assessed as reduction of viral DNA replicative intermediate level per ug of total cell DNA at 15 mg/kg, po qd for 48 weeks (reference value: 995 +/- 736 pg). It counts as functional. Summed up: as §1
Data set [16] relates to Woodchuck hepatitis virus. Kind of data set: Antiviral activity against Woodchuck hepatitis virus infected in woodchuck assessed as reduction of viral antigen positive hepatocytes at 15 mg/kg, po qd for 48 weeks study (reference value: 35 +/- 27 %). In kind it is functional, Hepatocyte. Further details: scale not given: the % may be the effect or the level left. The procedure, abridged: as §3

Data set [17] relates to Marmota monax. Nature of the data set: Toxicity in Woodchuck hepatitis virus infected woodchuck assessed as increase of liver aspartate aminotransferase activity at 15 mg/kg, po qd for 48 weeks. In kind it is organism-based. Further details: dose 15 mg/kg, route oral. The note with it: in vivo, 8064 h. The procedure, abridged:
as §2

Data set [18] relates to Woodchuck hepatitis virus. Nature of the data set: Antiviral activity against Woodchuck hepatitis virus infected in woodchuck assessed as reduction of viral antigen level in serum at 15 mg/kg, po qd measured on 36th week on 48 weeks study (reference value: 3.8 +/- 1.3 log10 ng/ml). In kind it is functional.
Data set [19] relates to Marmota monax. Kind of data set: Toxicity in Woodchuck hepatitis virus infected woodchuck assessed as effect on hematological parameters at 15 mg/kg, po qd for 48 weeks measured up to 60 weeks. It counts as organism-based. Further details: dose 15 mg/kg, route oral. The note with it: in vivo. The procedure, abridged: as §5
Data set [20] deals with Woodchuck hepatitis virus. Kind of data set: Antiviral activity against Woodchuck hepatitis virus infected in woodchuck assessed as frequency of hepatocytes expressing viral antigen at 15 mg/kg, po qd for 48 weeks. It counts as functional, Hepatocyte. The procedure, abridged: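 Chronic WHV-carrier woodchucks, 5 per group, given 15 mg/kg/day orally once daily for 48 weeks in liquid diet; placebo is diet alone. Liver biopsies at pretreatment, weeks 12, 36, 48 and 12 weeks after withdrawal. Cytoplasmic WHsAg staining scored 0–4: 1 ≤1%, 2 ≤2%, 3 ≤5%, 4 ≥10% of hepatocytes.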

Data set [21] concerns Woodchuck hepatitis virus. Kind of data set: Antiviral activity against Woodchuck hepatitis virus infected in woodchuck assessed as reduction of viral antigen positive hepatocytes at 15 mg/kg, po qd for 48 weeks measured on 60th week (reference value: 26 %). Further details: scale not given: the % may be the effect or the level left. In kind it is functional, Hepatocyte. Summed up:
as §3

Data set [22] deals with Woodchuck hepatitis virus. Nature of the data set: Antiviral activity against Woodchuck hepatitis virus infected in woodchuck assessed as absent of lesion in lobular hepatitis at 15 mg/kg, po qd measured on 36th week on 48 weeks study. It counts as functional, organism-based. Further details: dose 15 mg/kg. Summed up:
as §4

As to `CC(C)(C)C(=O)OCOP(=O)(COCCn1cnc2c(N)ncnc21)OCOC(=O)C(C)(C)C` [ADEFOVIR DIPIVOXIL], the Activity is 1147 pg in data set [1]; “Toxic” in data set [2]; “Toxic” in data set [3]; 21% in data set [4]; 330 pg in data set [6]; 34 pg in data set [7]. Besides, the Activity entry was “Toxic” in [8]; 24 pg in data set [9]; “Non-toxic” in data set [10]; 5 log10ng/ml in [11]; 324 pg in data set [12]; “Toxic” in data set [13]. Moreover, the Activity in data set [15] is listed as 151 pg; in data set [16] it was 13%; in [17] it was “Toxic”; in data set [18], 4.8 log10ng/ml; in data set [19], “Non-toxic”; in data set [20], 2%. Also, the Activity in data set [21] amounted to 48%. The result in data set [5], in [14] and in [22] was Active.

Take `CC(C)OC(=O)OCOP(=O)(CO[C@H](C)Cn1cnc2c(N)ncnc21)OCOC(=O)OC(C)C.O=C(O)/C=C/C(=O)O` [TENOFOVIR DISOPROXIL FUMARATE]: the Activity in [1] was 1374 pg; in data set [2] it was “Toxic”; in data set [3], “Toxic”; in [4], 30%; in data set [6], 870 pg; in [7], 25 pg. The Activity result was “Toxic” in [8]; 31 pg in data set [9]; “Non-toxic” in data set [10]; 4 log10ng/ml in data set [11]; 443 pg in [12]; “Toxic” in data set [13]. Besides, the Activity in data set [15] is reported as 704 pg; in data set [16], 26%; in [17], “Toxic”; in data set [18] it was 2.9 log10ng/ml; in data set [19], “Non-toxic”; in data set [20], 1%. The Activity in [21] is 39%. For the same compound, the outcome in data set [5], in data set [14] and in [22] was Active.
